Entries after “also recorded” stand apart in the source; their conditions may differ. Read-outs that look alike come from different tables or passages of the source. Each block holds one compound with its values, some of them ahead of it.
Key:
Oxidation = assay type: in vitro ADME, rat; settings: for enzymatic oxidation in rat liver cytosol: result in words
Outline: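 Rat liver cytosol (5 mg/mL) with varied base-adduct concentrations and 0.4% DMSO, prewarmed 5 min at 37 °C, then started with substrate. Etheno-guanine bases: 0.1 M NaOH stocks, 0.8 M potassium phosphate pH 7.6, extracts in 0.1 M NaOH, HPLC-UV at 285 nm. Heptanone base: DMSO stock, room-temperature setup, UV at 300 nm. Km and vmax came from nonlinear one-site binding fits.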

[1] = target: Bovine XO from buttermilk (Bos taurus, UniProt P80457); assay: Oxidation of 1,N^2-ε-Gua with purified XO; assay type: biochemical; settings: for oxidation by purified bovine XO: result in words
Chain of Bovine XO from buttermilk (P80457 whole entry): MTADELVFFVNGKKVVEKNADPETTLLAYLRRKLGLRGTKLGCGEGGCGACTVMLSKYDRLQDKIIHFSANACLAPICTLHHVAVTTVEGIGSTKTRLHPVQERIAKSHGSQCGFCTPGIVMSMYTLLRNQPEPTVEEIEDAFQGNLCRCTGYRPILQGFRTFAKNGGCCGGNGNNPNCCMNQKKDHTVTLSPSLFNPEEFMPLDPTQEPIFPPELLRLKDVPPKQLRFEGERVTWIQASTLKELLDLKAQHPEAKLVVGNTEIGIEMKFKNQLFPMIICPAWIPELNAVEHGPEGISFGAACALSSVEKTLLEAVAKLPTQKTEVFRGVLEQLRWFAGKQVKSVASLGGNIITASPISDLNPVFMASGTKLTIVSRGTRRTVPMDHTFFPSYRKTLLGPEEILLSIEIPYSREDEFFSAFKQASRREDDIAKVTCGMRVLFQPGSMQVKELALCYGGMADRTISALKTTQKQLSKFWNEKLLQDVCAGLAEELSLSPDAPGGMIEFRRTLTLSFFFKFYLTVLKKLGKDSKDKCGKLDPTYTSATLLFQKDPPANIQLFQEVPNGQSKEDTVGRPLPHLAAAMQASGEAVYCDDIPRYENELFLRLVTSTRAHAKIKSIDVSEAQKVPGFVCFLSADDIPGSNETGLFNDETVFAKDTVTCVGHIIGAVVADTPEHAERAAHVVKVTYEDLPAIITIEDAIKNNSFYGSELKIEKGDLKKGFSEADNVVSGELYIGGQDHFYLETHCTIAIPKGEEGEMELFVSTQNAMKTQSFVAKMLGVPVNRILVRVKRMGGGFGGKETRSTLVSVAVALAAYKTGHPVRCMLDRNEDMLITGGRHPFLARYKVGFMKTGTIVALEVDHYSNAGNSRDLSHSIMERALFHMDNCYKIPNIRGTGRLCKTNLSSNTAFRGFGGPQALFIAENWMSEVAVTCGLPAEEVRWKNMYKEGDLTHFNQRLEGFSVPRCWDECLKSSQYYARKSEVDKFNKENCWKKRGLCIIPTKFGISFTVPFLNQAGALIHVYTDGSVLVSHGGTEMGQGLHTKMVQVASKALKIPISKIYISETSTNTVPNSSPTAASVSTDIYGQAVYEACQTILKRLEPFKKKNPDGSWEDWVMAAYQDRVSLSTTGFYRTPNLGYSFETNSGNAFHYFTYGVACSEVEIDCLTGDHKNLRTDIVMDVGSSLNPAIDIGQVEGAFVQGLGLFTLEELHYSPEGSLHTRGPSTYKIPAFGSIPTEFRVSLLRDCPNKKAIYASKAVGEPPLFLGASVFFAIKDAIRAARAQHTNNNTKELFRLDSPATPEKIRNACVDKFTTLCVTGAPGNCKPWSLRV

[2] = Glycolytic cleavage of 2′-deoxynucleoside adducts in rat liver cytosol; assay type: in vitro ADME; settings: result in words
Outline: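 Reactions (ice-prepared) contained 5 mg/mL rat liver cytosol, varied adduct concentrations, 0.4% DMSO and 0.1 M potassium phosphate pH 7.4. One etheno-deoxyadenosine adduct was also run in 0.1 M Tris-HCl pH 7.4 without inorganic phosphate. After 5 min at 37 °C, substrate was added to start. Ice-cold methanol stopped reactions; samples were centrifuged at 200000g for 30 min. Supernatants went to reversed-phase HPLC-UV for base formation.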

[3] = oxidation in rat liver cytosol; cited from earlier work
[4] = target: T1, xanthine oxidoreductase (XOR) (Rattus norvegicus, UniProt P22985); assay: Effect of XOR and AO inhibitors on 1,N^2-ε-Gua oxidation in rat liver cytosol; assay type: biochemical; settings: result in words
T1 sequence (P22985 whole entry): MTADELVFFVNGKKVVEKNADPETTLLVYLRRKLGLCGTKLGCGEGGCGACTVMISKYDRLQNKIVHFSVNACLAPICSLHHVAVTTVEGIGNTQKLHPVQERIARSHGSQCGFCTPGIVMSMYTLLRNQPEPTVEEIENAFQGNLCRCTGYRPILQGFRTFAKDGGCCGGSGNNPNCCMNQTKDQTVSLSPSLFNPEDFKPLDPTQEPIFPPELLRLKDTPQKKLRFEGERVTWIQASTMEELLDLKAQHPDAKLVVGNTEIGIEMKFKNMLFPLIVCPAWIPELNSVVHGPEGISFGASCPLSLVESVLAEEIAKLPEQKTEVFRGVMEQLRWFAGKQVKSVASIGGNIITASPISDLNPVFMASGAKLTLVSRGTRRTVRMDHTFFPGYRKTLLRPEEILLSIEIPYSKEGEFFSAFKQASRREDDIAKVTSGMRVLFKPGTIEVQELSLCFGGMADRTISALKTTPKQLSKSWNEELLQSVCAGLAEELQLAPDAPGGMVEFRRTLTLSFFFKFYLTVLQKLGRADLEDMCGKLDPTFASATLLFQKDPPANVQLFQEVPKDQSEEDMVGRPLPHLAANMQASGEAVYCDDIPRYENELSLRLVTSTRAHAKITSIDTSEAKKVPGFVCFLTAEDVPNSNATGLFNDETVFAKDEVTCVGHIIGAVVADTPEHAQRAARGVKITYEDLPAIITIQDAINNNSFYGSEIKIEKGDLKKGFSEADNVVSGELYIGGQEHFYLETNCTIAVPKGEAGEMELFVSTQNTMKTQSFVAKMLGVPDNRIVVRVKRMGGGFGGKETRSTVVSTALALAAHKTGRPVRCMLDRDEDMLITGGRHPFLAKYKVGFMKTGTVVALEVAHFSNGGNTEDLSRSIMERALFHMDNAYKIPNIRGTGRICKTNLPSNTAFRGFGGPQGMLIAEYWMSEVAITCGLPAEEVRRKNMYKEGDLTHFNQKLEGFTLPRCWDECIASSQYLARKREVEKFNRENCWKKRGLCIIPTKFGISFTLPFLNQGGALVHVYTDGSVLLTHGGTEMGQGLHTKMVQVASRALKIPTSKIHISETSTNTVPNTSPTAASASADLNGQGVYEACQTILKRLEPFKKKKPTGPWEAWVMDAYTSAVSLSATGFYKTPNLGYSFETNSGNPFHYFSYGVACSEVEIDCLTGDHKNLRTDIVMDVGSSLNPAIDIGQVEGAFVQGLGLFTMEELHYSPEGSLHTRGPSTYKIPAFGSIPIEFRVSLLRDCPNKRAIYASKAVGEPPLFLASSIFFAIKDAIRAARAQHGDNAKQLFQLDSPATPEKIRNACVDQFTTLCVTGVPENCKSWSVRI
Outline: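 Rat liver cytosol (5 mg/mL final) in 0.8 M potassium phosphate (pH 7.6) with 0.4% DMSO. Substrate stock was in 0.1 M NaOH; 84 μM substrate was used with increasing inhibitor concentrations. Mixes were prepared on ice, equilibrated 5 min at 37 °C, and started by adding substrate. Extracts were taken up in 0.1 M NaOH for reversed-phase HPLC-UV (285 nm). IC50 was fitted by nonlinear regression (one-site competition).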

[5] = target: T1, xanthine oxidoreductase (XOR); assay type: biochemical; settings: co-incubation in rat liver cytosol, result in words
Outline: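 Rat liver cytosol (5 mg/mL final) in 0.1 M potassium phosphate (pH 7.4) with 0.4% DMSO, co-incubated with inhibitors. Substrate stock was in DMSO, and mixes were prepared at room temperature. Reactions were equilibrated 5 min at 37 °C and started by adding substrate. Extracts were dissolved in methanol for C18 HPLC (formic acid water/methanol gradient) with UV at 300 nm.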

[6] = target: T2, purine nucleoside phosphorylase (PNP) (Homo sapiens, UniProt P00491); assay: Incubations of 1,N^6-ε-dA and dIno with purified human PNP; assay type: biochemical; settings: dIno versus 1,N^6-ε-dA
T2 sequence (P00491 1-289): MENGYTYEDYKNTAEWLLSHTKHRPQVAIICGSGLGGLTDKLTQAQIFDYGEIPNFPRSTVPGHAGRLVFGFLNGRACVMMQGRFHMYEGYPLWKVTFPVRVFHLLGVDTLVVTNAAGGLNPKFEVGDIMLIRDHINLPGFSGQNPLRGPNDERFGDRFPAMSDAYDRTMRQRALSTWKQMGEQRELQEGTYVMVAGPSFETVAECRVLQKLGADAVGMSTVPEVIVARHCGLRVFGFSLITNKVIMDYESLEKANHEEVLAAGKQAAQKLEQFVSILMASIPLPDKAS

Compound: 1,N^6-ethenoadenine [1,N^6-ε-Ade]
enzymatic oxidation in rat liver cytosol (Oxidation): neither was found to be oxidized

Compound: 3,N^4-ethenocytosine [3,N^4-ε-Cyt]
enzymatic oxidation in rat liver cytosol (Oxidation): neither was found to be oxidized

Compound: O=c1c2[nH]cnc2nc2[nH]ccn12 [1,N^2-ε-Gua, 1,N^2-ethenoguanine]
vmax (Oxidation; oxidation in rat liver cytosol, unit of the text): 105 pmol/min/mg
vmax (Oxidation; oxidation of substrate in rat liver cytosol, unit of Table 1): 105000 pmol/min/mg
Km (Oxidation; rat, rat liver cytosol, pH 7.6): 84 µM
enzymatic oxidation in rat liver cytosol (Oxidation): substrates for enzymatic oxidation
vmax ([1]; consumption of 1,N^2-ε-Gua by XOR purified from bovine milk, Figure 3 legend): 10.1 μmol min^−1 (mg of XOR)^−1
vmax ([1]; consumption of 1,N^2-ε-Gua by purified bovine XO): 10.1 μmol min^−1 (mg of XO)^−1
oxidation by purified bovine XO [1]: readily consumed

Compound: OC[C@H]1O[C@@H](n2cnc3c2ncn2ccnc32)[C@H](O)[C@@H]1O [1,N^6-ε-adenosine]
glycolytic cleavage in rat liver cytosol [2]: Identical observations

Compound: O=c1ccn2c(=O)c3[nH]cnc3nc2[nH]1 [6-oxo-M1G]
Km [3]: 210 µM
vmax [3]: 257 nmol/min/mg

More lines, main results first:

enzymatic oxidation in rat liver cytosol (Oxidation): substrates for enzymatic oxidation
Compound: 7-(2-oxoheptyl)-1,N^2-ethenoguanine [heptanone-1,N^2-ε-Gua]

enzymatic oxidation in rat liver cytosol (Oxidation): did not result in oxidative metabolism
oxidation by purified bovine XO [1]: did not result in oxidative metabolism
Compound: O=c1nc2[nH]ccn2c2nc[nH]c12 [N^2,3-ε-Gua, N^2,3-ethenoguanine]

enzymatic oxidation in rat liver cytosol (Oxidation): not oxidized
Compound: O=c1c2[nH]cnc2nc2n1CCCN2 [PGua, 1,N^2-propanoguanine]

inhibition of heptanone-1,N^2-ε-Gua oxidation [5]: inhibited oxidation
Compound: Oc1ncnc2[nH]ncc12 [allopurinol]
inhibition of 1,N^2-ε-Gua metabolite production [4]: inhibited; also recorded: complete inhibition

efficiency of turnover relative to 1,N^6-ε-dA [6]: approximately 57 fold
Compound: OC[C@H]1O[C@@H](n2cnc3c(O)ncnc32)C[C@@H]1O [dIno, 2′-deoxyinosine]

From publication PMC2975463 (Biochemistry, 2009)
